Measurements taken from ChEMBL document CHEMBL4340510, “Design, synthesis, and biological evaluation of truncated deguelin derivatives as Hsp90 inhibitors” (Eur J Med Chem, 2019).
pIC50: −log10 of the molar value. Calls of active or inactive are those of the source. The rule behind the calls is not given here.

Experiments:
MCF7 [1] = assay: Induction of apoptosis in human MCF7 cells assessed as cell rounding at 0.5 to 4 uM after 36 hrs by hoechst 33258 staining-based fluorescence microscopy; type: functional
How it was run: (§1)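 Approximately 5×10^4 cells per well are exposed to 0, 0.5, 1.0, 2.0 or 4.0 μM for 36 h. Cells are PBS-washed and fixed in 4% paraformaldehyde for 30 min. They are stained with 20 μg/ml Hoechst 33258 for 15 min at room temperature in the dark, and nuclear morphology is examined by fluorescence microscopy.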

[2] = target: T1, Heat shock protein HSP90 (Homo sapiens) (UniProt P07900+P08238); assay: Inhibition of HSP90 in human MCF7 cells assessed as decrease in phosphorylation of MAPK after 48 hrs by Western blot analysis; type: cell-based
How it was run: (§2)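 Cells are treated 48 h and washed twice in ice-cold PBS. They are lysed on ice for 20 min and spun at 13,000 g, 4 °C. 20 μg protein is run on 8-12% SDS-PAGE and transferred to PVDF. Membranes are probed overnight at 4 °C with primary antibodies (Bcl-xL, cleaved caspase-3, mTOR/p-mTOR, MAPK/p-MAPK, Akt/p-Akt, HIF-1α, survivin; β-actin/GAPDH loading). HRP secondary and chemiluminescence detection follow.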

MCF7 [3] = assay: Cell cycle arrest in human MCF7 cells assessed as increase in accumulation at S phase after 48 hrs by propidium iodide staining-based flow cytometry; type: functional
How it was run: (§3)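 5×10^4 cells are seeded, incubated overnight, then treated 48 h. Cells are washed in cold PBS and fixed in 70% ethanol at −20 °C for 12 h. They are then stained with 100 µg/mL RNase plus 50 µg/mL PI in PBS, 37 °C for 30 min. DNA content is measured by flow cytometry.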

MCF7 [4] = assay: Induction of apoptosis in human MCF7 cells assessed as increase in early apoptotic cells after 36 hrs by Annexin V-FITC/propidium iodide double staining-based flow cytometry; type: functional, cell-based
How it was run: (§4)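 Cells (1×10^5/well) are cultured 24 h, then treated in triplicate for 36 h at 0.5, 1.0, 2.0 or 4.0 μM. Vehicle is 1‰ DMSO in complete medium. Cells are stained with FITC-Annexin V and PI for 15 min in the dark and analysed by flow cytometry. Mean±SD of three independent experiments.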

MCF7 [5] = assay: Induction of apoptosis in human MCF7 cells assessed as peripherization of chromosome at 0.5 to 4 uM after 36 hrs by hoechst 33258 staining-based fluorescence microscopy; type: functional, cell-based; how it was run: as §1
MCF7 [6] = assay: Induction of apoptosis in human MCF7 cells assessed as condensation of chromosome at 0.5 to 4 uM after 36 hrs by hoechst 33258 staining-based fluorescence microscopy; type: functional, cell-based; how it was run: as §1
MCF7 [7] = assay: Cell cycle arrest in human MCF7 cells assessed as accumulation at G1 phase at 4 uM after 48 hrs by propidium iodide staining-based flow cytometry (reference value: 60.61%); type: functional; how it was run: as §3
MCF7 [8] = assay: Cell cycle arrest in human MCF7 cells assessed as accumulation at S phase at 2 uM after 48 hrs by propidium iodide staining-based flow cytometry (reference value: 16.64%); type: functional; how it was run: as §3
MCF7 [9] = assay: Antiinvasive activity in human MCF7 cells assessed as number of invaded cells at 1 uM after 24 hrs by crystal violet dye-based transwell matrix penetration assay (reference value: 172.1 +/- 8.3); type: functional
NCI-H1299 [10] = assay: Antiproliferative activity against human NCI-H1299 cells assessed as inhibition of cell growth at 10 uM after 72 hrs by MTT assay relative to control; type: functional; conditions: NCI-H1299, 72 h, read-out: GI
How it was run: (§5)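 Cells in RPMI 1640 are seeded at 4,000 cells/well and held 24 h at 37 °C, 5% CO2. Medium is replaced with compound-containing medium (DMSO ≤0.25%) for 72 h at 37 °C. MTT read-out by absorbance at 570 nm. Quadruplicate wells, repeated three times; values are means of three independent experiments.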

MCF7 [11] = assay: Induction of apoptosis in human MCF7 cells assessed as increase in early apoptotic cells at 0.5 to 4 uM after 36 hrs by Annexin V-FITC/propidium iodide double staining-based flow cytometry relative to control; type: functional; how it was run: as §4
MCF7 [12] = assay: Cell cycle arrest in human MCF7 cells assessed as accumulation at G1 phase at 0.5 uM after 48 hrs by propidium iodide staining-based flow cytometry (reference value: 60.61%); type: functional; how it was run: as §3
MCF7 [13] = assay: Induction of apoptosis in human MCF7 cells assessed as increase in late apoptotic cells at 0.5 to 4 uM after 36 hrs by Annexin V-FITC/propidium iodide double staining-based flow cytometry relative to control; type: functional; how it was run: as §4
[14] = target: T1, Heat shock protein HSP90 (Homo sapiens); assay: Inhibition of HSP90 in human MCF7 cells assessed as reduction in AKT expression at 4 uM by coimmunoprecipitation-based Western blot assay; type: cell-based
How it was run: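 Cells are treated with 4 μM. Anti-Hsp90 or anti-Akt antibodies are added to the supernatants, and immune complexes are pulled down with protein A agarose. Complexes are eluted by boiling in loading buffer and immunoblotted with anti-Hsp90 or anti-Akt antibodies.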

NCI-H1299 [15] = assay: Antiproliferative activity against human NCI-H1299 cells assessed as inhibition of cell growth at 0.1 uM after 72 hrs by MTT assay relative to control; type: functional; conditions: NCI-H1299, 72 h, read-out: GI; how it was run: as §5
MCF7 [16] = assay: Antiinvasive activity in human MCF7 cells after 24 hrs by crystal violet dye-based transwell matrix penetration assay; type: functional, cell-based
How it was run: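 Matrigel-coated transwell invasion chambers, 1×10^4 cells seeded in the upper chamber, 37 °C for 24 h. Non-invaded cells are swabbed off. Invaded cells on the underside are fixed in 1% paraformaldehyde, stained with crystal violet and counted in ten random 200× fields per well. Result is the mean cells per field, from three independent experiments.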

MCF7 [17] = assay: Cell cycle arrest in human MCF7 cells assessed as accumulation at G2 phase at 1 uM after 48 hrs by propidium iodide staining-based flow cytometry (reference value: 22.74%); type: functional; how it was run: as §3
MCF7 [18] = assay: Cell cycle arrest in human MCF7 cells assessed as accumulation at S phase at 1 uM after 48 hrs by propidium iodide staining-based flow cytometry (reference value: 16.64%); type: functional; how it was run: as §3
NCI-H1299 [19] = assay: Antiproliferative activity against human NCI-H1299 cells after 72 hrs by MTT assay; type: functional, cell-based; conditions: NCI-H1299, 72 h; how it was run: as §5
MCF7 [20] = assay: Cell cycle arrest in human MCF7 cells assessed as accumulation at G1 phase at 1 uM after 48 hrs by propidium iodide staining-based flow cytometry (reference value: 60.61%); type: functional; how it was run: as §3
NCI-H1299 [21] = assay: Antiproliferative activity against human NCI-H1299 cells assessed as inhibition of cell growth at 1 uM after 72 hrs by MTT assay relative to control; type: functional; conditions: NCI-H1299, 72 h, read-out: GI; how it was run: as §5
[22] = target: T1, Heat shock protein HSP90 (Homo sapiens); assay: Inhibition of HSP90 in human MCF7 cells assessed as down regulation of HIF-1alpha expression after 48 hrs by Western blot analysis; type: cell-based; how it was run: as §2
MCF7 [23] = assay: Cell cycle arrest in human MCF7 cells assessed as accumulation at S phase at 0.5 uM after 48 hrs by propidium iodide staining-based flow cytometry (reference value: 16.64%); type: functional; how it was run: as §3
MCF7 [24] = assay: Cell cycle arrest in human MCF7 cells assessed as accumulation at G2 phase at 2 uM after 48 hrs by propidium iodide staining-based flow cytometry (reference value: 22.74%); type: functional; how it was run: as §3
MCF7 [25] = assay: Induction of apoptosis in human MCF7 cells assessed as increase in late apoptotic cells after 36 hrs by Annexin V-FITC/propidium iodide double staining-based flow cytometry; type: functional, cell-based; how it was run: as §4
A549 = assay: Antiproliferative activity against human A549 cells after 72 hrs by MTT assay; type: functional, cell-based; conditions: A549, 72 h; how it was run: as §5

With `COc1cc(OC)c(OC)cc1CC(=O)c1ccc2c(c1OC)C=CC(C)(C)O2` the Activity (MCF7 [1]) was “Active”, the inhibition [2] was “Dose-dependent effect” and the Activity (MCF7 [3]) was “Dose-dependent effect”. The Activity (MCF7 [4]) was “Dose-dependent effect”, the Activity (MCF7 [5]) was “Active” and the Activity (MCF7 [6]) was “Active”. The Activity (MCF7 [7]) was 40.72%, the Activity (MCF7 [8]) was 19.64% and the Activity (MCF7 [9]) was 63.2. For the same compound, the inhibition of growth at 10 µM (NCI-H1299 [10]) was 72.1%, the Activity (MCF7 [11]) was 13.6 - 71.8% and the Activity (MCF7 [12]) was 57.49%. The Activity (MCF7 [13]) was 13.6 - 71.8%, the inhibition [14] was “Active” and the inhibition of growth at 0.1 µM (NCI-H1299 [15]) was 15.3%. For the same compound, the Activity (MCF7 [16]) was “Dose-dependent effect”, the Activity (MCF7 [17]) was 21.55% and the Activity (MCF7 [18]) was 23.2%. For the same compound, the pIC50 (NCI-H1299 [19]) was 5.47, the Activity (MCF7 [20]) was 55.26% and the inhibition of growth at 1 µM (NCI-H1299 [21]) was 40.3%. The inhibition [22] was “Dose-dependent effect”, the Activity (MCF7 [23]) was 22.99% and the Activity (MCF7 [24]) was 34.16%. For the same compound, the Activity (MCF7 [25]) was “Dose-dependent effect” and the pIC50 (A549) was 5.46.
